Laboratory results reported in article PMC3742633 (Molecular cancer therapeutics, 2013).

What was measured:
[1] = molecular target: recombinant human PFKFB3 protein (Homo sapiens, UniProt Q16875); experiment: Recombinant PFKFB3 kinase assay; type: biochemical
hexokinase = experiment: Activity of purified hexokinase; type: biochemical; conditions: up to 100 μM; data not shown
phosphoglucoseisomerase = phosphoglucoseisomerase (Homo sapiens, UniProt P06744); experiment: Activity of purified phosphoglucoseisomerase; type: biochemical; conditions: up to 100 μM; data not shown
PFKFB4 = PFKFB4 (Homo sapiens, UniProt Q16877); experiment: Activity of purified PFKFB4; type: biochemical; conditions: up to 100 μM; data not shown
Jurkat or H522 cells = experiment: 2-[1-14C]-deoxy-D-glucose uptake; type: cell-based, human; conditions: three hours exposure, Jurkat and H522
In short: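 Jurkat or H522 cells in RPMI 1640 + 10% FCS + 50 μg/ml gentamycin at 100,000/ml, treated immediately with DMSO vehicle or test compound for 3 h. Washed in glucose-free RPMI, 30 min with inhibitor, then 1 h with 14C-2-deoxyglucose (0.1 μCi/μl stock). Ice-cold washes, 0.5% SDS lysis, scintillation counting; counts normalized to BCA protein.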

[2] = system: Jurkat T cell leukemia cells; experiment: Annexin V / propidium iodide flow cytometry; type: cell-based, human; conditions: five hours
Solubility = type: physicochemical
[3] = system: BxPC-3 pancreatic cancer cells; experiment: BxPC-3 xenograft tumor growth; type: in vivo, Balb/C athymic mice; conditions: 25 mg/kg i.p. every 3 days × 4; similarly to gemcitabine
HL-60(TB) = experiment: NCI 60 cell line screen, Sulforhodamine B Assay; type: cell-based; conditions: Homo sapiens, HL-60, 48 h
In short: (§1)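 Run through the NCI-60 screening service: human cancer cell lines exposed to test compound for 48 h. Growth read as cellular protein content by sulforhodamine B staining, and GI50 derived from this.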

MOLT-4 = experiment: NCI 60 cell line screen, Sulforhodamine B Assay; type: cell-based; conditions: Homo sapiens, MOLT-4, 48 h
In short: as §1

RPMI-8226 = experiment: NCI 60 cell line screen, Sulforhodamine B Assay; type: cell-based; conditions: Homo sapiens, RPMI-8226, 48 h
In short: as §1

SR = experiment: NCI 60 cell line screen, Sulforhodamine B Assay; type: cell-based; conditions: Homo sapiens, 48 h
In short: (§2)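 Run through the National Cancer Institute 60 cell line screening service on its panel of 59 human cancer lines in vitro. Cytostatic/toxic effect was read as cellular protein content (sulforhodamine B) over 48 h.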

A549/ATCC = experiment: NCI 60 cell line screen, Sulforhodamine B Assay; type: cell-based; conditions: Homo sapiens, A549, 48 h
In short: as §1

EKVX = experiment: NCI 60 cell line screen, Sulforhodamine B Assay; type: cell-based; conditions: Homo sapiens, 48 h
In short: as §1

HOP-62 = experiment: NCI 60 cell line screen, Sulforhodamine B Assay; type: cell-based; conditions: Homo sapiens, HOP-62, 48 h
In short: as §1

NCI-H23 = experiment: NCI 60 cell line screen, Sulforhodamine B Assay; type: cell-based; conditions: Homo sapiens, NCI-H23, 48 h
In short: as §1

NCI-H460 = experiment: NCI 60 cell line screen, Sulforhodamine B Assay; type: cell-based; conditions: Homo sapiens, NCI-H460, 48 h
In short: as §1

COLO 205 = experiment: NCI 60 cell line screen, Sulforhodamine B Assay; type: cell-based; conditions: Homo sapiens, COLO 205, 48 h
In short: as §1

HCT-15 = experiment: NCI 60 cell line screen, Sulforhodamine B Assay; type: cell-based; conditions: Homo sapiens, HCT-15, 48 h
In short: as §1

HT29 = experiment: NCI 60 cell line screen, Sulforhodamine B Assay; type: cell-based; conditions: Homo sapiens, HT-29, 48 h
In short: as §1

SF-268 = experiment: NCI 60 cell line screen, Sulforhodamine B Assay; type: cell-based; conditions: Homo sapiens, SF-268, 48 h
In short: as §1

SF-539 = experiment: NCI 60 cell line screen, Sulforhodamine B Assay; type: cell-based; conditions: Homo sapiens, SF-539, 48 h
In short: as §1

SNB-15 = experiment: NCI 60 cell line screen, Sulforhodamine B Assay; type: cell-based; conditions: Homo sapiens, 48 h
In short: as §2

U251 = experiment: NCI 60 cell line screen, Sulforhodamine B Assay; type: cell-based; conditions: Homo sapiens, U-251, 48 h
In short: as §2

LOX IMVI = experiment: NCI 60 cell line screen, Sulforhodamine B Assay; type: cell-based; conditions: Homo sapiens, 48 h
In short: as §1

M14 = experiment: NCI 60 cell line screen, Sulforhodamine B Assay; type: cell-based; conditions: Homo sapiens, M14, 48 h
In short: as §1

MDA-MB-435 = experiment: NCI 60 cell line screen, Sulforhodamine B Assay; type: cell-based; conditions: Homo sapiens, MDA-MB-435, 48 h
In short: as §1

SK-MEL-28 = experiment: NCI 60 cell line screen, Sulforhodamine B Assay; type: cell-based; conditions: Homo sapiens, SK-MEL-28, 48 h
In short: as §2

SK-MEL-5 = experiment: NCI 60 cell line screen, Sulforhodamine B Assay; type: cell-based; conditions: Homo sapiens, SK-MEL-5, 48 h
In short: as §2

OVCAR-4 = experiment: NCI 60 cell line screen, Sulforhodamine B Assay; type: cell-based; conditions: Homo sapiens, OVCAR-4, 48 h
In short: as §1

786–0 = experiment: NCI 60 cell line screen, Sulforhodamine B Assay; type: cell-based; conditions: Homo sapiens, 786-0, 48 h
In short: as §1

RXF 393 = experiment: NCI 60 cell line screen, Sulforhodamine B Assay; type: cell-based; conditions: Homo sapiens, RXF 393, 48 h
In short: as §1

TK-10 = experiment: NCI 60 cell line screen, Sulforhodamine B Assay; type: cell-based; conditions: Homo sapiens, TK-10, 48 h
In short: as §2

PC-3 = experiment: NCI 60 cell line screen, Sulforhodamine B Assay; type: cell-based; conditions: Homo sapiens, PC-3, 48 h
In short: as §1

DU-145 = experiment: NCI 60 cell line screen, Sulforhodamine B Assay; type: cell-based; conditions: Homo sapiens, DU-145, 48 h
In short: as §1

MCF7 = experiment: NCI 60 cell line screen, Sulforhodamine B Assay; type: cell-based; conditions: Homo sapiens, MCF7, 48 h
In short: as §1

MDA-MB-231/ATCC = experiment: NCI 60 cell line screen, Sulforhodamine B Assay; type: cell-based; conditions: Homo sapiens, MDA-MB-231, 48 h
In short: as §1

BT-549 = experiment: NCI 60 cell line screen, Sulforhodamine B Assay; type: cell-based; conditions: Homo sapiens, BT-549, 48 h
In short: as §1

[4] = Tolerability of intraperitoneal PFK15; conditions: 25 mg/kg i.p. every three days

recombinant human PFKFB3 protein, sequence (Q16875 whole entry): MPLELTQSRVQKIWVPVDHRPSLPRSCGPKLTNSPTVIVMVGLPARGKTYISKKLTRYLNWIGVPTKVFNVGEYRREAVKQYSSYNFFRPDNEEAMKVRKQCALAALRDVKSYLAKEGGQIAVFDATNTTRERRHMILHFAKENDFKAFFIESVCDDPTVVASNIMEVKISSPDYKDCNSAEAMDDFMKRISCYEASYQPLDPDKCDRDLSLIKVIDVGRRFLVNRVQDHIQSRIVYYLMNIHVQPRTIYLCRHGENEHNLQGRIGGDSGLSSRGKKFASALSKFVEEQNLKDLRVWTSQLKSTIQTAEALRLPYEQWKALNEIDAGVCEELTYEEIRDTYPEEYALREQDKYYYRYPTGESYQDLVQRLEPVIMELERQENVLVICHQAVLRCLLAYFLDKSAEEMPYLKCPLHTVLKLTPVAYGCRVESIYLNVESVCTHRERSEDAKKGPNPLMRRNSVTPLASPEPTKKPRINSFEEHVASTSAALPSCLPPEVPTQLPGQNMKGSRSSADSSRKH
PFKFB4, sequence (Q16877 whole entry, species assumed): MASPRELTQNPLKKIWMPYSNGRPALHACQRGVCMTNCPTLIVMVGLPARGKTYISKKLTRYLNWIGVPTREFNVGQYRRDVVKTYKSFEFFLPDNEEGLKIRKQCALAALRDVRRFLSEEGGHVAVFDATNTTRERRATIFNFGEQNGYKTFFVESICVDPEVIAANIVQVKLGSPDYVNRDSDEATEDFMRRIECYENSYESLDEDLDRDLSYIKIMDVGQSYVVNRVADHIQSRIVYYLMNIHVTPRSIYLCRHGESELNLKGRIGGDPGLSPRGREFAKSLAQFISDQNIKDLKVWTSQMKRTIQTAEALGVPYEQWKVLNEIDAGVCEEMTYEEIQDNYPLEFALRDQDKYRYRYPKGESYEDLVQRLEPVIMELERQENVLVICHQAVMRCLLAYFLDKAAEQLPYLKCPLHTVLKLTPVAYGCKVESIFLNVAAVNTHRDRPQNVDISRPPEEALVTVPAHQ

O=C(C=Cc1ccc2ccccc2n1)c1ccncc1 [PFK15, 1-(4-pyridinyl)-3-(2-quinolinyl)-2-propen-1-one]
IC50 [1]: 207 nM | fold more activity against PFKFB3 than 3PO ([1]; relative to 3PO): approximately 100 fold | inhibition of activity of purified hexokinase (hexokinase): not inhibit | inhibition of activity of purified phosphoglucoseisomerase (phosphoglucoseisomerase): not inhibit | inhibition of activity of purified PFKFB4 (PFKFB4): not inhibit | effect on glucose uptake (14C-2DG) (Jurkat or H522 cells): reduced | cells undergoing early apoptosis (Annexin V+/PI−) ([2]; 3 μM): increased | cells undergoing late apoptosis (Annexin V+/PI+) ([2]; 3 and 20 μM): dose-dependent increase | solubility (Solubility): limited solubility | growth of pancreatic adenocarcinomas (BxPC-3) [3]: suppressed the growth | GI50 (HL-60(TB)): 2040 nM | GI50 (MOLT-4): 2240 nM | GI50 (RPMI-8226): 2190 nM | GI50 (SR): 230 nM | GI50 (A549/ATCC): 5.37 µM | GI50 (EKVX): 12.9 µM | GI50 (HOP-62): 2340 nM | GI50 (NCI-H23): 3.16 µM | GI50 (NCI-H460): 3.47 µM | GI50 (COLO 205): 2450 nM | GI50 (HCT-15): 1100 nM | GI50 (HT29): 2510 nM | GI50 (SF-268): 5.25 µM | GI50 (SF-539): 2510 nM | GI50 (SNB-15): 11.2 µM | GI50 (U251): 2040 nM | GI50 (LOX IMVI): 1660 nM | GI50 (M14): 3.72 µM | GI50 (MDA-MB-435): 3.24 µM | GI50 (SK-MEL-28): 2090 nM | GI50 (SK-MEL-5): 3.47 µM | GI50 (OVCAR-4): 2340 nM | GI50 (786–0): 2000 nM | GI50 (RXF 393): 1700 nM | GI50 (TK-10): 4.07 µM | GI50 (PC-3): 3.16 µM | GI50 (DU-145): 2240 nM | GI50 (MCF7): 1860 nM | GI50 (MDA-MB-231/ATCC): 2040 nM | GI50 (BT-549): 2750 nM | body mass loss [4]: < 10% | end organ toxicity based on blood, urine and histological analyses [4]: no end organ toxicity
